TRPC4 block: inhibitors of mouse TRPC4 channel, primary screen, Fluo4 calcium, HEK293 TRPC4beta/mu-opioid cells; Short transient receptor potential channel 4 (Mus musculus), Q9QUQ5; B-score at 10 µM; 300,000 compounds, 0.39% hits; DAMGO-evoked Fluo4 calcium flux; active compounds read low;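 active = B-score over 3 SD under the library average, no early fluorescence shift, positive overall ratio signal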
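Assay system: HEK293 cells with stable TRPC4beta plus mu-opioid receptor expression; Probe or stimulus: DAMGO in two steps, submaximal then maximal; Dosing: single-point compound dosing; Measured by: Fluo4 calcium-dye fluorescence, kinetic read; Read-out basis: B score from integrated Fluo4 fluorescence ratio.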
TRPC6 inh: mouse TRPC6 channel inhibitors, primary screen, cell-based, HEK293, membrane potential dye | B-score at 10 µM | Short transient receptor potential channel 6 (Mus musculus), Q61143 | ACh-evoked depolarization; active compounds read low | 310,000 compounds, 1.1% hits;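 active = B-score under library mean minus 3 SD, initial fluorescence not abnormally high, positive integrated signal ratio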;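 note: B-score derived from integrated fluorescence ratio over the kinetic read; more negative B-score means stronger inhibition of depolarization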
Target sequence (Q61143 whole entry, looked up): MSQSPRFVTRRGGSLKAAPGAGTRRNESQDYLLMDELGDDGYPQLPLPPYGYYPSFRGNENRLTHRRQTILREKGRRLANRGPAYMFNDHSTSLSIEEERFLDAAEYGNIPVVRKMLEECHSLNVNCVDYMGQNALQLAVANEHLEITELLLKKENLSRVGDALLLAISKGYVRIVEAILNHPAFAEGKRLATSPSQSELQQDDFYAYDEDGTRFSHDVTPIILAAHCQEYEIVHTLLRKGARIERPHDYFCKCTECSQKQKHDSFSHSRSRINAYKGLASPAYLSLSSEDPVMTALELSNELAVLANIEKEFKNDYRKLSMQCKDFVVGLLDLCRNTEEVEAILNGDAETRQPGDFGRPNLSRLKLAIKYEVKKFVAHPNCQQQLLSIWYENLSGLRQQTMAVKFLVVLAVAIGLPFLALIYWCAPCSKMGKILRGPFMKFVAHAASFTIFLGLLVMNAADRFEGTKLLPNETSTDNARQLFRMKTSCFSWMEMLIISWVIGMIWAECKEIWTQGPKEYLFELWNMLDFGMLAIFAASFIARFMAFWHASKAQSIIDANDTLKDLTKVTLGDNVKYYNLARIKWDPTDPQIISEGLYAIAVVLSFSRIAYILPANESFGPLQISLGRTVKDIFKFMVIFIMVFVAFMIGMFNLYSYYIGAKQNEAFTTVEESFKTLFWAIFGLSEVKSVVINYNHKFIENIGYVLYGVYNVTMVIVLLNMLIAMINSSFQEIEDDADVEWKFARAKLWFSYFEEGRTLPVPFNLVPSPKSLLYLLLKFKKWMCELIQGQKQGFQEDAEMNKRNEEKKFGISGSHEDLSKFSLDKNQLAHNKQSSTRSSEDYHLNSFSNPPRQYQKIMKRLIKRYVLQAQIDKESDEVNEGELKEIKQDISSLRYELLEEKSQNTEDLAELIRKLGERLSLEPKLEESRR
TRPC6 act: mouse TRPC6 channel activators, primary screen, cell-based, HEK293, membrane potential dye; Short transient receptor potential channel 6 (Mus musculus), Q61143; HEK293-TRPC6 membrane potential dye fluorescence; active compounds read high; B-score at 10 µM; 310,000 compounds, 0.13% hits;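 active = B-score of the integrated fluorescence ratio above library mean plus 3 SD, and starting fluorescence ratio within library mean plus 5 SD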;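 note: higher score means more depolarization so channel activation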
TRPC4 potent: positive allosteric modulators of TRPC4, primary screen, cell-based, mouse TRPC4beta, HEK293 mu-opioid, Fluo-4 calcium. Short transient receptor potential channel 4 (Mus musculus), Q9QUQ5. DAMGO EC20, Fluo-4 Ca2+ flux; active compounds read high. B-score at 10 µM. 310,000 compounds, 0.42% hits;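 active = B-score of calcium response area above 5 SD of library B-scores, with initial fluorescence ratio within 5 SD of library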;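 note: B-score of integrated fluorescence ratio over time as area under calcium response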
TRPC4 act: activators of mouse TRPC4 channel, primary screen, Fluo4 calcium, HEK293 TRPC4beta/mu-opioid cells | Short transient receptor potential channel 4 (Mus musculus), Q9QUQ5 | B-score at 10 µM | 310,000 compounds, 0.49% hits | Fluo4 calcium fluorescence; active compounds read high;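 active = B-score above 5 SD of library B-scores, and initial fluorescence ratio not above library mean plus 5 SD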;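 note: positive B-score marks a calcium rise read as TRPC4 activation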
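Assay system: HEK293 stable line with TRPC4beta plus mu-opioid receptor. Times: dye 45 min RT, read 110 s. Measured by: kinetic Fluo4 calcium fluorescence. Measure: B score of integrated ratio. Controls: assay buffer as low control, maximal DAMGO as high control.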
HEK293 TRPC6 ctr: parental HEK293 membrane potential modulation, confirmation, counter-screen for TRPC6 modulator project, cell-based | shares compounds with TRPC6 inh | membrane potential dye fluorescence | membrane potential signal change, % at 10 µM | 2,400 compounds, 51% hits | AID 488924, 2010;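 active = membrane potential signal moves up or down beyond 5 SD from buffer-only wells, on both duplicate plates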
HEK293 MPD ctr 2: second check of TRPC6 modulator effects in parental HEK293 cells; shares compounds with TRPC6 inh; membrane potential dye fluorescence; after compound, maximal acetylcholine stimulation; inhibition, % at 10 µM; 2,400 compounds, 14% hits;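 active = membrane potential signal drops by more than 5 SD from the mean control signal, in both duplicate plates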;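 note: plate controls were acetylcholine ECmax control wells for no effect and buffer only wells for full effect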
TRPC4 ctr mod: TRPC4 modulation by TRPC6 hit compounds, confirmation, selectivity assay for TRPC6 modulator project, cell-based, HEK293 TRPC4/mu-opioid, membrane potential dye, mouse | shares compounds with TRPC6 inh | membrane potential fluorescence | percent change from control (negative = decrease, positive = increase), % at 10 µM | 2,400 compounds, 69% hits | AID 488927, 2010;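 active = membrane potential signal moved up or down beyond 5 SD of buffer control wells, in both duplicate plates, actives on both sides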;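 note: plate controls were assay buffer wells for no effect and DAMGO maximal-effect wells for full effect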
TRPC4 ctr inh 2: second check of whether TRPC6 modulators also affect mouse TRPC4; 2,400 compounds, 55% hits; shares compounds with TRPC6 inh; HEK293 TRPC4/mu-opioid, membrane potential dye fluorescence; stimulated with maximal-effect DAMGO; inhibition, % at 10 µM;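 active = drop in membrane potential signal beyond 5 SD of the control wells in both duplicate plates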;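 note: TRPC4 counter screen for TRPC6 hits run under conditions tuned for TRPC6 not TRPC4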
TRPC6 inh conf: mouse TRPC6 channel inhibitors, confirmation, HEK293 cells, membrane potential dye, duplicate; shares compounds with TRPC6 inh; ACh-evoked depolarization; inhibition, % at 10 µM; 3,300 compounds, 43% hits; AID 488960, 2010;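 active = fluorescence ratio falls more than 5 SD below the full-stimulation control mean, in both duplicate runs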;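 note: integrated fluorescence ratio of peak minus minimum over baseline after agonist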
TRPC6 act confirm: mouse TRPC6 channel activators, confirmation, HEK293 cells, membrane potential dye, duplicate | shares compounds with TRPC6 inh | HEK293-TRPC6 membrane potential dye fluorescence, FDSS | activation, % at 10 µM | 2,800 compounds, 11% hits | AID 488961, 2010;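 active = ratio signal rise beyond 5 SD above unstimulated control wells' mean, seen in both duplicate runs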;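 note: plate controls were buffer EC0 wells for no effect and acetylcholine ECmax response for full effect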
* marks the source's active call; other numbers are inactive results; i = inactive; · = no result shown. Shown are actives, neighbours in structure and some others; about 2.3% of the full set was active somewhere.

SMILES	TRPC4 block	TRPC6 inh	TRPC6 act	TRPC4 potent	TRPC4 act	HEK293 TRPC6 ctr	HEK293 MPD ctr 2	TRPC4 ctr mod	TRPC4 ctr inh 2	TRPC6 inh conf	TRPC6 act confirm
Cc1ccc2nc3n(c(=O)c2c1)CCCCC3	i	i	i	i	i	·	·	·	·	·	·
COc1cc2c(cc1OC)CN(c1ccc(F)cc1[N+](=O)[O-])CC2	i	i	i	i	i	·	·	·	·	·	·
Cc1csc(=O)n1CC(=O)OCC(=O)Nc1ccc(F)c(F)c1	i	i	i	i	i	·	·	·	·	·	·
O=C(NNc1ccc(C(F)(F)F)cc1[N+](=O)[O-])c1ccc(NS(=O)(=O)c2ccc(F)cc2)cc1	i	-5.4*	i	i	i	-112%*	i	-26%*	62%*	64%*	i
CCN1CCCC1CNC(=O)c1ccc(Sc2ccc(F)cc2)c([N+](=O)[O-])c1 (centres undefined)	i	-8.2*	i	i	i	i	i	i	56%*	52%*	i
Cc1cc(C)nc(/N=C(\N)Nc2cc([N+](=O)[O-])ccc2C)n1	i	-7.1*	i	i	i	-166%*	i	-28%*	48%*	58%*	i
Cc1ccc(S(=O)(=O)N2CCN(C(=O)c3cccc(F)c3)CC2)cc1	i	-6.1*	i	i	i	i	i	i	i	70%*	·
COc1ccc(S(=O)(=O)N2CCN=C2SCc2cccc(C)c2)cc1	i	i	i	i	i	·	·	·	·	·	·
Clc1ccccc1OCCCCn1ccnc1	i	i	i	i	i	·	·	·	·	·	·
CC(=O)NS(=O)(=O)c1ccc(NC(=O)c2oc3c(Cl)cccc3c2C)cc1	i	i	i	i	i	·	·	·	·	·	·
O=c1[nH]c2ccsc2c(=O)n1CCO	i	i	i	i	i	·	·	·	·	·	·
CCOc1ccc(S(=O)(=O)Nc2ccc(C(=O)N3CCCC3)cc2)cc1	i	i	i	i	i	·	·	·	·	·	·
c1ccc(CNc2nc(-c3ccccn3)nc3ccccc23)cc1	i	-7*	i	i	i	-208%*	i	-40%*	62%*	40%*	i
CC(C)Cc1ccc(CN2CCCC(NC(=O)CCN3CCCO3)C2)cc1 (centres undefined)	i	i	i	i	i	·	·	·	·	·	·
CCN(CC)CCNC(C(=O)Nc1cccc(C(C)=O)c1)c1ccccc1 (centres undefined)	i	-6.8*	i	i	i	i	i	i	i	i	i
